Source: ChEMBL document CHEMBL1134719, “Design, synthesis and stability of N-acyloxymethyl- and N-aminocarbonyloxymethyl-2-azetidinones as human leukocyte elastase inhibitors” (Bioorg Med Chem Lett, 2001)
Activity calls are given as the source filed them. No cut-off for these calls is given here.

Tests used:
[1] = target: T1, Neutrophil elastase (Homo sapiens) (UniProt P08246); assay: (§1) Second-order rate constant for the inhibition of human leukocyte elastase
T1 sequence (whole entry): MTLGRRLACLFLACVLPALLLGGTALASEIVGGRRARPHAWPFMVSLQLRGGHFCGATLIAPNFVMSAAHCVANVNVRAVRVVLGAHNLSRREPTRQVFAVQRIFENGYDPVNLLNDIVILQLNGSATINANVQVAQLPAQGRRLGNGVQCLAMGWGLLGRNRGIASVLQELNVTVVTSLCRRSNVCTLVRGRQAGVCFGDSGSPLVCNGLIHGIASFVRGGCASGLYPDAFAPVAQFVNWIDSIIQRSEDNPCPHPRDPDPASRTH
Summary of the method: (§2)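 Pre-incubation (Kitz–Wilson) kinetics at 25 °C. Enzyme and inhibitor were incubated, and aliquots were withdrawn at several time intervals into a cuvette holding substrate in HEPES buffer. After 30 s, the absorbance change was followed for 60 s.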

[2] = target: T2, Chymotrypsin-like elastase family member 2A (Sus scrofa) (UniProt P08419); assay: Second-order rate constant for the inhibition of PPE (pancreatic porcine elastase); NI=no inhibition
T2 sequence (whole entry): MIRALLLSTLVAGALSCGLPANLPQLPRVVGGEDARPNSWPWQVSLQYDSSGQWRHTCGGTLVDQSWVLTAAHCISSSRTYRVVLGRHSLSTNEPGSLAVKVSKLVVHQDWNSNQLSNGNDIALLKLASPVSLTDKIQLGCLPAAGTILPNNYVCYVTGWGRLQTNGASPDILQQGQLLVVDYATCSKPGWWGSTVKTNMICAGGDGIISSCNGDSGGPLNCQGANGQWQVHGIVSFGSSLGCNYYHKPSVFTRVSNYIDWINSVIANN
Summary of the method: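 Porcine pancreatic elastase was assayed at 25 °C with an inhibitor-to-enzyme ratio [I]/[E] of 200, giving the second-order constant k_obs/[I].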

[3] = Half-life in pH 7.4 phosphate buffer at 37 degree C; type: ADME
[4] = target: T1, Neutrophil elastase (Homo sapiens); assay: Second-order rate constant for the inhibition of HLE (human leukocyte elastase); summary of the method: as §2
[5] = target: T3, Neutrophil elastase (Homo sapiens, UniProt P08246); assay: as §1; summary of the method: as §2
T3 sequence (P08246 whole entry): T1 sequence (whole entry)

[6] = target: T1, Neutrophil elastase (Homo sapiens); assay: Second-order rate constant for the inhibition of human leukocyte elastase;NI=no inhibition; summary of the method: as §2

| Structure (SMILES) | second-order inhibition rate constant [1] | k obs / 1 [2] | half-life [3] | other results |
| --- | --- | --- | --- | --- |
| O=C(OCN1C(=O)CC1S(=O)(=O)c1ccccc1)c1ccccc1 (centres undefined) | 18.7 M⁻¹ s⁻¹ | inactive | 40.8 days | – |
| CO[C@H]1C(=O)N2C(C(=O)O)=C(COC(C)=O)CS(=O)(=O)C12 (some centres undefined) | 19000 M⁻¹ s⁻¹ | – | – | – |
| CCC1(CC)C(=O)N(COC(=O)c2ccccc2)C1Sc1nc2ccccc2o1 (centres undefined) | 52.8 M⁻¹ s⁻¹ | inactive | 13.2 days | – |
| CCC1(CC)C(=O)N(COC(=O)c2ccccc2)C1Sc1ccccc1 (centres undefined) | 2.2 M⁻¹ s⁻¹ | – | – | – |
| O=C(OCN1CCC1=O)c1ccccc1 | – | inactive | 0.0542 days | k obs / 1 [4]: 35.5 M⁻¹ s⁻¹ |
| CO[C@H]1C(=O)N2C(C(=O)O)=C(CF)CS(=O)(=O)C12 (some centres undefined) | – | – | 0.792 days | IC50 [5]: 110 µM |
| O=C(OCN1C(=O)CC1Sc1ccccc1)c1ccccc1 (centres undefined) | – | – | – | k obs / 1 [6]: inactive |
| CCC1(CC)C(=O)N(CO)C1S(=O)(=O)c1ccccc1 (centres undefined) | – | – | – | k obs / 1 [6]: inactive |
| O=C1CCN1CO | – | – | – | k obs / 1 [6]: inactive |
| O=C(OCN1C(=O)CC1Sc1nc2ccccc2o1)c1ccccc1 (centres undefined) | 43.2 M⁻¹ s⁻¹ | inactive | – | – |

Further lines, with some results ahead:

| second-order inhibition rate constant [1] | k obs / 1 [2] | half-life [3] | Structure (SMILES) | other results |
| --- | --- | --- | --- | --- |
| 32.3 M⁻¹ s⁻¹ | – | – | CCC1(CC)C(=O)N(COC(=O)NS(=O)(=O)c2ccc(C)cc2)C1S(=O)(=O)c1ccccc1 (centres undefined) | – |
| 41.9 M⁻¹ s⁻¹ | inactive | – | CCC1(CC)C(=O)N(COC(=O)Nc2ccccc2)C1S(=O)(=O)c1ccccc1 (centres undefined) | – |
| 100 M⁻¹ s⁻¹ | inactive | > 208 days | CCC1(CC)C(=O)N(COC(=O)Nc2ccc(OC)cc2)C1S(=O)(=O)c1ccccc1 (centres undefined) | – |
| 67.5 M⁻¹ s⁻¹ | inactive | 125 days | CCC1(CC)C(=O)N(COC(=O)c2ccccc2)C1S(=O)(=O)c1ccccc1 (centres undefined) | – |
| 60.9 M⁻¹ s⁻¹ | inactive | – | CCC1(CC)C(=O)N(COC(=O)Nc2ccc(C)cc2)C1S(=O)(=O)c1ccccc1 (centres undefined) | – |
